Measurements from publication PMC8600646 (ACS Omega, 2021).
Values after ≈ are worked out from the molar mass of the structure shown. Values joined by “and” are separate entries in the source; they are usually repeats but may differ in a detail not shown here. Identical values can stand only once. Like-named read-outs stand apart in the source and are kept apart here.

Key:
[1] = cited from earlier work
Cyclic voltammetry = assay type: physicochemical; conditions: for Dred (CV): 1 mM; for Dox (CV): oxidized species
Method in brief: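 Three-electrode cell: 3 mm glassy carbon working electrode (0.0707 cm2), Ag/AgCl in 3 M KCl reference, Pt wire counter. Electrode polished with 0.05 μm alumina and rinsed with water and methanol. Nitroxide starts at 1 mM; hydrotrope electrolytes readjusted to pH 7.0 (HCl) or, for the disulfonate, to about 0 (H2SO4). Triplicate CVs at 0.001–1 V/s, three cycles per rate.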

[2] = Linear sweep voltammetry with rotating disk electrode; assay type: physicochemical; conditions: for Dox (LSV): oxidized species
[3] = Electrochemical impedance spectroscopy; assay type: physicochemical
Method in brief: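 Glassy carbon rotating disk (5 mm; 0.196 cm2) with Ag/AgCl reference and Pt wire counter; polished as for CV. Solutions hold 1 mM reduced radical plus 1 mM oxidised form, made by bulk electrolysis at 0.75 V vs Ag/AgCl for 5–10 h. Run at open-circuit potential, 2500 rpm, 10 mV amplitude, 0.5–100000 Hz. Rct comes from a Nyquist fit, then j0, then k0 assuming α = 0.5.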

[4] = Hydraulic radius calculated with the Stokes-Einstein equation; assay type: physicochemical; conditions: from Dred CV, 298K
Method in brief: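 Stokes–Einstein estimate that uses Dred from the CV fits, the measured solution viscosity and T = 298 K. Viscosities come from a concentric-cylinder rotational rheometer (KCl-based solutions) or a calibrated Ubbelohde glass viscometer (1 M H2SO4 and 15 wt % proline).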

[5] = cited from earlier work; for Dred, previously reported: aqueous solution
[6] = Viscosity measurements of hydrotrope solutions; assay type: physicochemical; conditions: 20 wt % hydrotrope in 1 M KCl, rotational rheometer
Method in brief: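 Rotational rheometer with concentric cylinder geometry over shear rates of 10 to 100/s. Solutions tested: 1 M KCl, 20 wt % NaXS and 20 wt % NapTS.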

[7] = for 3,4-dimethylbenzenesulfonate; cited from earlier work

Molecule: Oc1ccc(O)cc1 [hydroquinone, benzene-1,4-diol, reference compound]
- solubility ([1]; deionized water, 4.0 M urea): 1500 mM (≈ 165 mg/mL)

Molecule: CC1(C)CC(O)CC(C)(C)N1[O] [4-OH-TEMPO, 4-OH-TEMPO free radical]
- formal reduction potential E0' (Cyclic voltammetry; 1 M KCl, no hydrotrope): 0.59 ± 0.00 V vs Ag/AgCl and 0.59 V vs Ag/AgCl
- Dred (CV) (Cyclic voltammetry; 1 M KCl, no hydrotrope): 7.00 ± 0.24 × 10^–6 cm^2/s
- standard rate constant k0 (CV) (Cyclic voltammetry; 1 M KCl, no hydrotrope, glassy carbon electrode): 0.35 ± 0.14 cm/s
- standard rate constant k0 (CV) (Cyclic voltammetry; 20 wt % NaXS in 1 M KCl): 0.48 ± 0.19 cm/s
- Dred (CV) (Cyclic voltammetry; 20 wt % NaXS in 1 M KCl): 3.33 ± 0.04 × 10^–6 cm^2/s
- formal reduction potential E0' (Cyclic voltammetry; 20 wt % NaXS in 1 M KCl, vs Ag/AgCl): 0.59 ± 0.01 V
- standard rate constant k0 (CV) (Cyclic voltammetry; 20 wt % NapTS in 1 M KCl): 0.95 ± 0.07 cm/s
- Dred (CV) (Cyclic voltammetry; 20 wt % NapTS in 1 M KCl): 4.27 ± 0.14 × 10^–6 cm^2/s
- formal reduction potential E0' (Cyclic voltammetry; 20 wt % NapTS in 1 M KCl, vs Ag/AgCl): 0.59 ± 0.00 V
- standard rate constant k0 (CV) (Cyclic voltammetry; 20 wt % urea in 1 M KCl): 0.78 ± 0.16 cm/s
- Dred (CV) (Cyclic voltammetry; 20 wt % urea in 1 M KCl): 5.90 ± 0.07 × 10^–6 cm^2/s
- formal reduction potential E0' (Cyclic voltammetry; 20 wt % urea in 1 M KCl, vs Ag/AgCl): 0.59 ± 0.00 V
- Dox (CV) (Cyclic voltammetry; 1 M KCl, no hydrotrope): 6.82 ± 0.32 × 10^–6 cm^2/s
- Dox (CV) (Cyclic voltammetry; 20 wt % NaXS in 1 M KCl): 3.50 ± 0.11 × 10^–6 cm^2/s
- Dox (CV) (Cyclic voltammetry; 20 wt % NapTS in 1 M KCl): 4.92 ± 0.15 × 10^–6 cm^2/s
- Dox (CV) (Cyclic voltammetry; 20 wt % urea in 1 M KCl): 5.55 ± 0.12 × 10^–6 cm^2/s
- Dred (LSV) ([2]; 1 M KCl, no hydrotrope): 10.53 × 10^–6 cm^2/s
- standard rate constant k0 (LSV) ([2]; 1 M KCl, no hydrotrope): 0.09 ± 0.07 cm/s
- Dred (LSV) ([2]; 20 wt % NaXS in 1 M KCl): 6.63 × 10^–6 cm^2/s
- standard rate constant k0 (LSV) ([2]; 20 wt % NaXS in 1 M KCl): 0.12 ± 0.11 cm/s
- Dred (LSV) ([2]; 20 wt % NapTS in 1 M KCl): 8.53 × 10^–6 cm^2/s
- standard rate constant k0 (LSV) ([2]; 20 wt % NapTS in 1 M KCl): 0.32 ± 0.33 cm/s
- Dox (LSV) ([2]; 1 M KCl, no hydrotrope): 6.03 × 10^–6 cm^2/s
- Dox (LSV) ([2]; 20 wt % NaXS in 1 M KCl): 3.76 × 10^–6 cm^2/s
- Dox (LSV) ([2]; 20 wt % NapTS in 1 M KCl): 4.40 × 10^–6 cm^2/s
- standard rate constant k0 (EIS) ([3]; 1 M KCl, no hydrotrope): 0.08 ± 0.00 cm/s
- standard rate constant k0 (EIS) ([3]; 20 wt % NaXS in 1 M KCl): 0.29 ± 0.11 cm/s
- standard rate constant k0 (EIS) ([3]; 20 wt % NapTS in 1 M KCl): 0.12 ± 0.01 cm/s
- hydraulic radius ([4]; 20 wt % NaXS): 3.7 Å
- hydraulic radius ([4]; 20 wt % NapTS): 2.7 Å
- hydraulic radius ([4]; no hydrotrope (1 M KCl)): 3.3 Å
- Dred, previously reported ([5]; ref 11): 29.5 × 10^–6 cm^2/s
- Dred, previously reported ([5]; ref 42): 7.7 × 10^–6 cm^2/s
- formal reduction potential E0' ([5]; circumneutral pH): 0.59 V vs Ag/AgCl

Molecule: Cc1cc2nc3c(=O)[nH]c(=O)nc-3n(C[C@H](O)[C@H](O)[C@H](O)COP(=O)(O)O)c2cc1C [FMN, riboflavin-5′-monophosphate]
- aqueous solubility ([1]; 1.0 M KOH, no hydrotrope): 100 mM (≈ 45.6 mg/mL)

Molecule: sodium xylenesulfonate [NaXS]
- viscosity of solution [6]: 1.8 × 10^–3 Pa·s
- pKA [7]: 10.36
